# Bioassay records (PubChem)
# A selection: hits, their analogues and other compounds. The true share with any hit is near 3.8%.
# Measles CPE: protection of cells from measles virus; protection (pct of control), % at 4 µM; AID 841; hit rate 1.5% among 140,000; Measles virus-infected cells, CPE protection, absorbance; in the data active = protection mostly above about 24%, no sharp cut-off; inactive = mostly below about 26%
# RAM inhibit: yeast RAM network inhibition; S. cerevisiae dse1pr::URA3 reporter, 5-FOA growth OD615, 2 d; analog-sensitive cbk1-as2 kinase mutant strain; inhibition, % at 50 µM; hit rate 1.8% among 190,000; AID 868;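 active = inhibition above a set limit, 3 SD over mean compound inhibition, cut at about 8.4% in these data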;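 note: inhibition rescues growth on 5-FOA so higher OD means more RAM inhibition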
# sdo1 growth: restores growth of sdo1-depleted yeast. hit rate 0.21% among 140,000. z-score at 10 µM. S. cerevisiae sdo1-depleted JHY4D growth rescue, OD600 30 h; stronger effect = higher value; pdr5 snq2 efflux-pump mutant strain. AID 817;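 active = z-score above 3 at both the 24 hr and the 30 hr optical density reads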
# BB579 growth dn: chemicals that inhibit yeast BB579 growth in restrictive medium (lifespan-shortening candidates); AID 804; hit rate 0.51% among 140,000; inhibition, % at 10 µM; S. cerevisiae BB579 growth, OD615, 48 h;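 active = inhibition above a set limit, 3 SD over the mean compound inhibition, cut at about 44% in these data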
#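 Test system: S. cerevisiae DeaD strain BB579 yeast; Medium: restrictive CSMM-D medium; Compound: one dose, 10 µM compound with 0.25% DMSO; Incubation: 4 h cell preincubation, 48 h compound exposure, 30 °C humidified; Signal: OD at 615 nm; Benchmarks: amphotericin B at 10 µg/mL as positive control.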
# Yeast life ext: yeast lifespan extension; S. cerevisiae growth with nicotinamide, OD615; deaD strain in restrictive glucose medium; inhibition of the nicotinamide effect, % at 10 µM; hit rate 0.68% among 130,000; AID 775;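 active = inhibition above a set limit, placed 3 SD over the median of all compounds, cut at about 26% in these data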
#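 Assay system: DeaD-strain S. cerevisiae. Medium: CSMM-D glucose medium, restrictive. Reagent: nicotinamide, 1.5 mM, co-present with compound. Compound: 10 µM single point, 0.25% DMSO. Schedule: culture preincubation 4 h, compound exposure 48 h, both 30 °C. Detection: absorbance at 615 nm.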
# SDO1 rescue DR: confirmation of growth rescue in SDO1-depleted yeast, bone marrow failure. OD recovery (test concentration not listed). shares compounds with sdo1 growth. hit rate 44% among 440. S. cerevisiae JHY4D (SDO1-depleted) growth rescue, OD600, 30 h; stronger effect = higher value; efflux-deficient strain, SNQ2 and PDR5 mutated;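 active = yeast growth recovered at 30 hours, either rising with dose fitted slope above 0.001 or with average optical density gain above 0.07, some results past the limit were not filed as active; inactive = growth falling with dose or no effect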
# Hits are given with their value; n = inactive; x = no result given; ! = not active in a repeat.
SMILES,Measles CPE,RAM inhibit,sdo1 growth,BB579 growth dn,Yeast life ext,SDO1 rescue DR
Cc1onc(-c2c(F)cccc2Cl)c1C(=O)NC1CCSC1=O (stereo not given),n,n,4.99,n,n,n
O=C(Cc1coc(-c2ccc(F)cc2)n1)Nc1ccccc1,n,n,3.2,n,n,n
CCCNC(=O)CN(C1CCCCC1)S(C)(=O)=O,n,n,n,n,n,x
COc1cc(OC)cc(-c2nnc(SCC(=O)N3CCOCC3)o2)c1,n,n,3.7,n,n,0.072
Cc1cc(NC(=O)c2cccs2)n(-c2ccccc2)n1,n,n,3.5,n,n,0.083
S=c1sc2c(N3CCOCC3)ncnc2n1-c1ccccc1,n,n,7.63,n,n,n
O=C(CCN1CCCCCC1)Nc1ccc(F)c(F)c1,n,n,n,n,n,x
O=C(Cn1cnc2c(nnn2-c2ccc(F)cc2)c1=O)N1CCCC1,n,n,n,n,n,x
NS(=O)(=O)c1ccc(Cc2ncc(C(F)(F)F)cc2Cl)s1,n,n,n,n,n,x
Cc1ccccc1N1CCN(Cc2c[nH]c3ccccc23)CC1,n,n,7.5,n,n,n
COc1ccc2c(c1)sc(N)[n+]2Cc1cc(C)cc2cccnc12,n,n,9.73,n,n,n
CC(=O)Nc1ccc(NC(=O)CSc2nc3ccccc3o2)cc1,n,n,n,n,n,x
COc1ccc(C(C#N)N2CCC(c3ccccc3)=N2)cc1OC (stereo not given),x,n,x,x,x,x
CCSc1ncc(Cl)c(C(=O)Nc2sc3c(c2C(=O)NCc2cccnc2)CCCC3)n1,n,n,n,n,n,0.072
COc1ccc(C2/C(=C(\O)c3ccc4c(c3)OCCO4)C(=O)C(=O)N2CCCN(C)C)cc1 (stereo not given),n,n,n,n,n,x
O=[N+]([O-])c1cc(S(=O)(=O)N2CCCC2)ccc1N/N=C/c1ccccn1,n,n,n,n,n,x
Cc1cc(C)nc(N(C#N)CCOc2ccccc2)n1,n,n,n,n,n,x
O=C(NCCc1ccccc1)c1ccnc(/C=N/O)c1,n,n,8,n,n,n
COc1ccccc1C1C2=C(CC(C)(C)CC2=O)Nc2nnnn21 (stereo not given),x,n,n,n,n,x
O=[N+]([O-])c1cc(S(=O)(=O)N2CCCC2)ccc1N/N=C/c1ccncc1,n,n,n,n,n,n
O=C(O)C1=C[C@@H](c2ccc3c(c2)OCO3)C[C@@H](OCc2ccc(CO)cc2)O1,x,n,x,x,x,x
CCC(C)[C@@H](NC(=O)OC(C)(C)C)c1nnc(S(=O)(=O)Cc2cccc(C)c2)o1 (stereo not given in full),n,n,5.64,n,n,0.105
Cc1ccc(Cn2c(Sc3nccc(C)n3)nc3c2c(=O)[nH]c(=O)n3C)cc1,n,n,n,n,n,0.094
Cc1ccc(C)n1CCN1CCN(C(=O)c2ccco2)CC1,n,n,3.01!,n,n,n
COc1cc(C(=O)Nc2cccc(-c3cn4cccnc4n3)c2)cc(OC)c1OC,x,n,x,x,x,x
SMILES,Measles CPE,RAM inhibit,sdo1 growth,BB579 growth dn,Yeast life ext,SDO1 rescue DR
COc1ccc(OC)c(-n2c(=S)[nH]c3c(sc(=S)n3-c3ccccc3)c2=O)c1,x,n,x,x,x,x
O=C(CCCc1nc2ccccc2s1)Nc1ccc(N2CCOCC2)cc1,x,n,x,x,x,x
Cc1ccccc1N1C(=O)c2ccccc2N2C(=O)c3ccccc3C12 (stereo not given),n,n,n,n,n,x
CCOc1ccc2[nH]c(=O)c(CN(Cc3ccco3)Cc3nnnn3Cc3ccccc3)cc2c1,n,n,n,n,n,x
COc1cccc(CC2CC(=O)N(CCc3ccc4c(c3)OCO4)C2=O)c1 (stereo not given),n,n,5.27,n,n,0.0879
CC(=O)Oc1ccc2c(C)cc(=O)oc2c1,n,n,n,n,n,x
CC(=O)Nc1ccc(N2CC(C)(C)C2=O)cc1,x,n,x,x,x,x
COc1cccc(NC(=O)Nc2ccc3c(c2)nnn3C)c1,n,n,n,n,x,0.079
CCc1ccc(C2CC(=O)N3CN(c4ccccc4)CSC3=C2C#N)cc1 (stereo not given),n,n,n,n,n,x
C=CCn1c(C)cc(C(=O)COc2ccc(C)nc2[N+](=O)[O-])c1C,n,n,n,n,n,x
COc1cc(C(c2nnnn2C(C)(C)C)N2CCN(c3nc4ccccc4s3)CC2)ccc1O (stereo not given),n,n,n,n,n,x
COC(=O)C1=C(C)N(c2cc(Cl)cc(Cl)c2)C(=O)C1,n,n,n,n,n,x
COc1cccc2c1OCC/C2=N\NC(=O)COc1ccc(C)cc1,n,n,n,n,n,n
CSc1nsc(SC)c1C(=O)N1CCN(S(=O)(=O)c2ccc(C)cc2)C1C (stereo not given),n,n,3.9,n,n,n
CCOC(=O)c1c(NC(=O)CSc2nncs2)sc(C)c1C,n,n,n,n,n,n
COc1cc(/C=N/NC(=S)N/N=C/c2cc(OC)c(OC)c(OC)c2)cc(OC)c1OC,n,n,3.01,n,n,n
O=C(c1cncs1)N1CCCC(CNS(=O)(=O)c2cccs2)C1 (stereo not given),x,n,x,x,x,x
Cc1[nH]n(-c2c(Cl)cc(Cl)cc2Cl)c(=O)c1C=Nc1ccc(S(=O)(=O)N2CCOCC2)cc1,n,n,n,n,n,x
COc1c(/C=N/Nc2ccc([N+](=O)[O-])cc2[N+](=O)[O-])c(C)nn1-c1ccccc1,n,n,n,n,n,n
O=C(CCc1nnc(CCC2CCCCC2)o1)NCc1ccon1,x,n,x,x,x,x
CCOC(=O)c1c(-c2ccc(C)cc2)csc1NC(=S)NC(=O)c1ccccc1,n,n,n,n,n,x
COc1cc(/C=N/NC(=O)CCC(=O)NCc2ccccc2)cc(OC)c1OC,n,n,4.48,n,n,0.0945
COC(C(=O)Nc1ccc(S(=O)(=O)Nc2cccc3ccccc23)cc1)c1ccccc1 (stereo not given),n,n,8.8,n,n,n
C=CCNC(=S)NNC(=O)c1ccc(OCC(C)C)cc1,n,n,6.21,n,n,0.094
COc1ccc(OCCNC(=O)/C=C/c2ccc([N+](=O)[O-])cc2)cc1,n,n,14.7,n,n,n
CCOc1ccc(NC(=O)CC2C(=O)N(C)C(=S)N2CCCc2ccccc2)cc1 (stereo not given),n,n,n,n,n,x
Cc1cc(N(CC(=O)NC(C)C)S(C)(=O)=O)ccc1Br,n,n,n,n,n,x
COC(=O)c1cc(S(=O)(=O)n2nc(C)c(Br)c2C)c(Cl)cc1Cl,n,n,n,n,n,x
O=C(C(Cc1ccccc1)n1cccc1)N1CCN(Cc2ccccc2)CC1 (stereo not given),n,n,n,n,n,x
